Measured values from different studies.
Lines come from different studies, so protocols differ. In brackets after ≈: the same amount, converted by molar mass.

COc1cc(C2=CCCCc3c2ccc(OC)c3OC(C)c2cnc([N+](=O)[O-])n2C)cc(OC)c1OC (centres unmarked)  IC50 (tubulin polymerisation, inhibitor; 20 min): > 20 µM
CN(C)CCNC(=O)c1ccc(-c2nc3ccc4[nH]ncc4c3c3c2CCCC3)c(F)c1  GI50 (HCC827; cell growth or viability; 72 h): 1.01 µM
COc1cc(C2=CCCc3c2ccc(OC)c3OCc2ccc([N+](=O)[O-])s2)cc(OC)c1OC  IC50 (tubulin polymerisation, inhibitor; 20 min): > 20 µM
Cc1n[nH]c2ccc3nc(-c4ccc(C(=O)NCCN(C)C)cc4F)c4c(c3c12)CCCC4  GI50 (HCC827; cell growth or viability; 72 h): 0.611 µM
OC(Cn1cncn1)(Cn1cncn1)c1ccc(F)cc1F  MIC80 (Nakaseomyces glabratus; microbial growth, broth dilution): 8 µg/mL (≈ 26.1 µM)
COc1cc(C2=CCCCc3c2ccc(OC)c3OCc2cnc([N+](=O)[O-])n2C)cc(OC)c1OC  IC50 (tubulin polymerisation, inhibitor; 20 min): > 20 µM
CCCCC(=O)Nc1ccc(-c2ccc3ncn(CCC(C)C)c(=O)c3c2)cn1  IC50 (HCC827; cell growth or viability, CCK-8; 72 h): 0.55 µM
O=C(Nc1ccccc1)c1ccc(COC(Cn2ccnc2)c2ccc(Cl)cc2Cl)cc1 (centres unmarked)  MIC80 (Nakaseomyces glabratus; microbial growth, broth dilution): 0.25 µg/mL (≈ 0.536 µM)
Cc1nc(Nc2ncc(C(=O)Nc3c(C)cccc3Cl)s2)cc(N2CC[C@H](O)C2)n1  inhibition (OCI-LY19; cell growth or viability, ATP luminescence; 10 µM, 72 h): 9%
CCCn1cnc2ccc(-c3ccc(N4CCC(C)CC4=O)nc3)cc2c1=O (centres unmarked)  IC50 (HCC827; cell growth or viability, CCK-8; 72 h): > 10 µM
Cc1n[nH]c2ccc3nc(-c4ccc(C(=O)NCCN(C)C)cc4)c4c(c3c12)CCCC4  GI50 (HCC827; cell growth or viability; 72 h): 4.07 µM
CCCCn1cnc2ccc(-c3ccc(NC(=O)NCCC)nc3)cc2c1=O  IC50 (HCC827; cell growth or viability, CCK-8; 72 h): > 10 µM
O=C(Nc1ccc(F)cc1)c1ccc(COC(Cn2ccnc2)c2ccc(Cl)cc2Cl)cc1 (centres unmarked)  MIC80 (Nakaseomyces glabratus; microbial growth, broth dilution): 0.25 µg/mL (≈ 0.516 µM)
CCCCC(=O)Nc1ccc(-c2ccc3ncn(CC4CC4)c(=O)c3c2)cn1  IC50 (HCC827; cell growth or viability, CCK-8; 72 h): 0.056 µM
Clc1ccc(COC(Cn2ccnc2)c2ccc(Cl)cc2Cl)c(Cl)c1 (centres unmarked)  MIC80 (Nakaseomyces glabratus; microbial growth, broth dilution): 0.125 µg/mL (≈ 0.3 µM)
CCCCn1cnc2ccc(-c3ccc(NC(=O)NC(C)(C)C)nc3)cc2c1=O  IC50 (HCC827; cell growth or viability, CCK-8; 72 h): 3.97 µM
COc1cc(C2=CCCCc3c2ccc(OC)c3OC(C)c2ccc([N+](=O)[O-])s2)cc(OC)c1OC (centres unmarked)  IC50 (tubulin polymerisation, inhibitor; 20 min): > 20 µM
